Active and inactive are the calls of the source.
Legend:
[1] = tested on: Mus musculus; assay: Analgesic activity in Swiss mouse assessed as maximum possible tail flick latency at 1.25 mg/kg, sc; type: functional; conditions: route subcutaneous
Procedure, shortened: (§1)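 Male Swiss mice, 12 per group, were given compound subcutaneously at doses between 1.25 and 30 mg/kg. Analgesia was measured by tail-flick with an 8 s cut-off to avoid tissue damage. Readings were taken several times from 20 to 120 min after dosing. Inhibition was expressed as percent maximum possible effect (%MPE) by the D'Amour–Smith method.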

[2] = tested on: Mus musculus; assay: Analgesic activity in Swiss mouse assessed as maximum possible tail flick latency at 1.25 mg/kg, sc upto 120 mins; type: functional, organism-based; set-up: dose 1.25 mg/kg; procedure, shortened: as §1
[3] = tested on: Mus musculus; assay: Analgesic activity in Swiss mouse assessed as maximum possible tail flick latency at 10 mg/kg, po; type: functional
Procedure, shortened: (§2)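 Compound was given […] to male Swiss mice, 12 per group. Analgesia was measured by tail-flick with an 8 s cut-off. Responsiveness was read several times from 20 to 120 min after dosing. Tail-flick inhibition was expressed as percent maximum possible effect (%MPE) by the D'Amour–Smith method.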

[4] = tested on: Mus musculus; assay: Analgesic activity in po dosed Swiss mouse assessed as thermal-stimulus induced tail flick latency; type: functional; procedure, shortened: as §2
[5] = tested on: Mus musculus; assay: Analgesic activity in sc dosed Swiss mouse assessed as assessed as thermal-stimulus induced tail flick latency after 30 mins; conditions: 0.5 h
[6] = tested on: Mus musculus; assay: Analgesic activity in sc dosed Swiss mouse assessed as assessed as thermal-stimulus induced tail flick latency after 60 mins; type: functional; conditions: 1 h

| Compound | MPE [1] [%] | Activity [2] | further results |
| --- | --- | --- | --- |
| CN1CC[C@]23c4c5ccc(O)c4O[C@H]2[C@@H](O[C@@H]2O[C@H](c4nc6n(n4)CCC(O)N6)[C@@H](O)[C@H](O)[C@H]2O)C=C[C@H]3[C@H]1C5.O=C(O)C(F)(F)F (stereo not given in full) | 80 | Active |  |
| Cc1nnc([C@H]2O[C@@H](O[C@H]3C=C[C@H]4[C@H]5Cc6ccc(O)c7c6[C@@]4(CCN5C)[C@H]3O7)[C@H](O)[C@@H](O)[C@@H]2O)o1.O=C(O)C(F)(F)F | 80 | Active |  |
| CN1CC[C@]23c4c5ccc(O)c4O[C@H]2[C@@H](O[C@@H]2O[C@H](c4nnn[nH]4)[C@@H](O)[C@H](O)[C@H]2O)C=C[C@H]3[C@H]1C5.O=C(O)C(F)(F)F | 80 | Active | MPE [3]: 78%; ED50 [4]: 2.5 mg/kg |
| CN1CC[C@]23c4c5ccc(O)c4O[C@H]2[C@@H](O)C=C[C@H]3[C@H]1C5 [MORPHINE] |  |  | ED50 [5]: 4.4 mg/kg |
| CN1CC[C@]23c4c5ccc(O)c4O[C@H]2[C@@H](O[C@@H]2O[C@H](C(=O)O)[C@@H](O)[C@H](O)[C@H]2O)C=C[C@H]3[C@H]1C5 [MORPHINE GLUCURONIDE] |  |  | ED50 [6]: 2.7 mg/kg |

From ChEMBL document CHEMBL1821654, “Synthesis and biological evaluation of analogues of M6G” (2011)
